# According to ChEMBL document CHEMBL1121818, “Some reactions of 1,4-dihydropyridines with organic azides. Synthesis of 2,7-diazabicyclo[4.1.0]hept-3-enes with analgesic and antiprotozoal activity” (1981):
# Assays:
# Format in all cases: functional
# [1] = test system: Mus musculus; assay: Analgesic activity was measured on phenylquinone writhing in mice at 64 mg/kg subcutaneous dose; conditions: sc
# In short: (§1)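 Male Swiss albino mice, 18-22 g, five per group. Compound suspended in physiological saline with Tween 80 and given sc. 30 min later, 0.03% phenyl-p-benzoquinone given ip at 0.1 mL/10 g body weight. Total writhes per animal counted against a vehicle-treated control group. % change = (writhes treated/writhes control) × 100 − 100.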
# [2] = test system: Trichomonas vaginalis; assay: Compound was measured as concentration of compound required for 90% growth inhibition of Trichomonas vaginalis
# In short: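 Tube dilution in modified TYM basal medium, with compound added in µg/mL of medium. Inoculum 1 × 10^5/mL T. vaginalis trophozoites pre-grown 48 h in the same medium. Incubated 24 and 48 h at 35 °C. Aliquots diluted in saline with 1% formaldehyde and counted in a Speirs-Levy chamber. MIC is the lowest concentration giving 90% growth inhibition.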
# [3] = test system: Mus musculus; assay: Analgesic activity was measured on phenylquinone writhing in mice at 128 mg/kg subcutaneous dose; conditions: sc; in short: as §1
# [4] = test system: Mus musculus; assay: Analgesic activity was measured on phenylquinone writhing in mice at 50 mg/kg subcutaneous dose; conditions: sc; in short: as §1
# [5] = test system: Mus musculus; assay: Analgesic activity was measured on phenylquinone writhing in mice at 56 mg/kg subcutaneous dose; conditions: sc; in short: as §1
# [6] = test system: Mus musculus; assay: Analgesic activity was measured of phenylquinone writhing in mice at 64 mg/kg subcutaneous dose; conditions: sc; in short: as §1
# [7] = test system: Mus musculus; assay: Analgesic activity was measured of phenylquinone writhing in mice at 32 mg/kg subcutaneous dose; conditions: sc; in short: as §1
# [8] = test system: Mus musculus; assay: Analgesic activity was measured of phenylquinone writhing in mice at 16 mg/kg subcutaneous dose; conditions: sc; in short: as §1
# [9] = test system: Mus musculus; assay: Analgesic activity was measured of phenylquinone writhing in mice at 4 mg/kg subcutaneous dose; conditions: sc; in short: as §1
# [10] = test system: Mus musculus; assay: Analgesic activity was measured of phenylquinone writhing in mice at 8 mg/kg subcutaneous dose; conditions: sc; in short: as §1
Compound,MIC [2],inhibition in vivo at 128 mg/kg [3],further results
CN1C=CC[C@@H]2[C@H]1N2S(=O)(=O)c1ccccc1 (stereo partly drawn),< 10 µg/mL,,inhibition in vivo at 64 mg/kg [1]: 92%
O=S(=O)(c1ccccc1)N1[C@@H]2CC=CN[C@@H]21 (stereo partly drawn),,47%,
CC(=O)Nc1ccc(S(=O)(=O)N2[C@@H]3CC=CN(C)[C@@H]32)cc1 (stereo partly drawn),< 10 µg/mL,95%,
CC(=O)Oc1ccccc1C(=O)O [ASPIRIN],,,inhibition in vivo at 50 mg/kg [4]: 50%
CN1C=CC[C@@H]2[C@H]1N2C#N,< 10 µg/mL,,inhibition in vivo at 64 mg/kg [1]: 86%
CN1C=CC[C@@H]2[C@H]1N2S(C)(=O)=O (stereo partly drawn),< 10 µg/mL,50%,
CCC(=O)O[C@](Cc1ccccc1)(c1ccccc1)[C@H](C)CN(C)C [PROPOXYPHENE],,,inhibition in vivo at 56 mg/kg [5]: 50%
CN1C=CC[C@@H]2[C@H]1N2S(=O)(=O)c1ccc(N)cc1 (stereo partly drawn),< 10 µg/mL,97%,inhibition in vivo at 64 mg/kg [6]: 78%; inhibition in vivo at 32 mg/kg [7]: 69%; inhibition in vivo at 16 mg/kg [8]: 45%; inhibition in vivo at 4 mg/kg [9]: 23%; inhibition in vivo at 8 mg/kg [10]: 40%
